For assay [1], the species on record is Homo sapiens. The assay can be described thus: Antiangiogenic activity in VEGF-induced HLMEC assessed as number of sprouts per bead at 2.6 uM after 24 hrs by sprouting assay. Format: functional. In a few lines: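 HLMEC seeded on cytodex-3 microcarrier beads and embedded in 3D fibrinogen gel with 20 ng/mL VEGF plus compound at a final 1.3 or 2.6 µM (from 1 mM DMSO stock). Gel polymerised with 0.65 U/mL thrombin and overlaid with MCDB131, 5% FCS, 5% human serum and 200 U/mL Trasylol. Negative control: gel without growth factors. After 24 h, fixed in 1% PFA; sprouts per 50 beads counted microscopically. Triplicates per condition, n = 9 experiments.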

Assay [2] has as its target Mitogen-activated protein kinase kinase kinase 8 (Homo sapiens, UniProt P41279). The assay can be described thus: Inhibition of human recombinant COT. In a few lines:
(§1)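 Human kinases expressed in Sf9 cells by baculovirus as GST or His fusions and affinity purified. Radiometric 33PanQinase assay: 60 mM HEPES-NaOH pH 7.5, 3 mM MgCl2, 3 mM MnCl2, 3 µM orthovanadate, 1.2 mM DTT, 1 µM [γ-33P]ATP, 50-400 ng enzyme, 1% DMSO; 30 °C, 80 min. Substrates: B-Raf-VE, MEK1 KM; CDK2/CycA, histone H1; CK2-A1, casein; COT, autophosphorylation. IC50 from 10 concentrations; 33Pi incorporation by scintillation.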

Assay [3] is filed under the species Homo sapiens. In words: Induction of apoptosis in HDMEC assessed as cleaved caspase 3 at 2.6 uM after 24 hrs. Format: functional. In outline:
(§2)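 HDMEC incubated 24 h with compound. Adherent cells and supernatant harvested together, stained with an antibody to cleaved caspase-3, and analysed by FACS as percent apoptotic cells. Three independent repeats.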

The species entered for assay [4] is Homo sapiens. The assay can be described thus: Induction of apoptosis in HDMEC assessed as cleaved caspase 3 at 1.3 uM after 24 hrs. The assay is classed as functional. In a few lines: as §2
In assay [5] the target is Platelet-derived growth factor receptor beta (Homo sapiens, UniProt P09619). The assay can be described thus: Inhibition of human recombinant PDGFRbeta.
Chain of Platelet-derived growth factor receptor beta (P09619 whole entry): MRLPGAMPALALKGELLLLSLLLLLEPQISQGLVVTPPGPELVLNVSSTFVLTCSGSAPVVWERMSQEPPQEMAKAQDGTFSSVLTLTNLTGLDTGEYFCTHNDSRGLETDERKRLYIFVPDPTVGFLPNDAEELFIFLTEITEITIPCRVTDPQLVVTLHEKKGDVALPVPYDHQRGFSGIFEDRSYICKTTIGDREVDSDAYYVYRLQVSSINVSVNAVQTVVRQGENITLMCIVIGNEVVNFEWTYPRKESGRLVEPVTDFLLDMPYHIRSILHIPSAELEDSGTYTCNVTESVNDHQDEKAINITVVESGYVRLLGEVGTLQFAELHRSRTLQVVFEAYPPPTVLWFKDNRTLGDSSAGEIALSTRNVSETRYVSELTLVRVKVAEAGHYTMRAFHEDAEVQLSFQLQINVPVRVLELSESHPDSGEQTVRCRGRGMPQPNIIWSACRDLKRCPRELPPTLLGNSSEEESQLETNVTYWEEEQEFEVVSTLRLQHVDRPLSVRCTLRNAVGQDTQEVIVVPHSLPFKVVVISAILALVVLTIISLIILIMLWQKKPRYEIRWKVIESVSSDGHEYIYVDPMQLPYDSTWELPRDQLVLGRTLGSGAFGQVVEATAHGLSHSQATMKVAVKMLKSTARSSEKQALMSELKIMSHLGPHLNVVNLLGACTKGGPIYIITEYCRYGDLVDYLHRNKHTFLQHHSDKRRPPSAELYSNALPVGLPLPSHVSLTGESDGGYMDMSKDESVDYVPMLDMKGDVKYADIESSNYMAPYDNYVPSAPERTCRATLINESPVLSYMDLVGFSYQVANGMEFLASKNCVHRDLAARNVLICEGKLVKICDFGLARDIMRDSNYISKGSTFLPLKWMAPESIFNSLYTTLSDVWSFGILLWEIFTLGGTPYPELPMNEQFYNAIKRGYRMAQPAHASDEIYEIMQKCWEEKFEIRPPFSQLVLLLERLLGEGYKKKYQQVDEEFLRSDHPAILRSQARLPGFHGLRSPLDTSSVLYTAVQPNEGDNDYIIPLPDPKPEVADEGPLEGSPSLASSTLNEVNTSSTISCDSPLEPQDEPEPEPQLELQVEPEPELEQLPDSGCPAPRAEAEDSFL
In assay [6] the target is Serine/threonine-protein kinase B-raf (Homo sapiens, UniProt P15056, V600E). In words: Inhibition of human recombinant B-Raf-V600E mutant. In outline:
as §1

Assay [7] concerns the target Cyclin-dependent kinase 2 (Homo sapiens, UniProt P24941). The assay can be described thus: Inhibition of human recombinant CDK2/cyclin A. In outline:
as §1

In the next assay the target is Ephrin type-B receptor 4 (Homo sapiens, UniProt P54760). In words: Inhibition of human recombinant EPHB4. In a few lines: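 Recombinant human tyrosine kinases (EPHB4, TIE2, VEGF-R2, VEGF-R3), expressed in Sf9 insect cells as GST- or His-fusions, with poly(Glu,Tyr) 4:1 as substrate. Conditions: 1 µM [γ-33P]ATP, pH 7.5 HEPES buffer with Mg/Mn, DTT and vanadate, 30 °C for 80 min, 1% DMSO. Ten concentrations were tested and IC50 came from scintillation counting of incorporated 33P.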

Assay [8] deals with Receptor tyrosine-protein kinase erbB-2 (Homo sapiens, UniProt P04626). The assay can be described thus: Inhibition of human recombinant ERBB2. In a few lines:
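Human kinases expressed in Sf9 cells via baculovirus as GST or His fusions and affinity purified. 33PanQinase assay in 60 mM HEPES-NaOH pH 7.5, 3 mM MgCl2, 3 mM MnCl2, 3 µM orthovanadate, 1.2 mM DTT, 1 µM [γ-33P]ATP, 1% DMSO; 30 °C, 80 min. Substrates: poly(Glu,Tyr) 4:1 for ERBB2, IGF1-R and SRC; poly(Ala,Glu,Lys,Tyr) 6:2:5:1 for FLT3. IC50 from 10 concentrations by scintillation counting.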

The target in assay [9] is Hepatocyte growth factor receptor (Homo sapiens, UniProt P08581). In words: Inhibition of human recombinant MET.
Chain of Hepatocyte growth factor receptor (P08581 whole entry): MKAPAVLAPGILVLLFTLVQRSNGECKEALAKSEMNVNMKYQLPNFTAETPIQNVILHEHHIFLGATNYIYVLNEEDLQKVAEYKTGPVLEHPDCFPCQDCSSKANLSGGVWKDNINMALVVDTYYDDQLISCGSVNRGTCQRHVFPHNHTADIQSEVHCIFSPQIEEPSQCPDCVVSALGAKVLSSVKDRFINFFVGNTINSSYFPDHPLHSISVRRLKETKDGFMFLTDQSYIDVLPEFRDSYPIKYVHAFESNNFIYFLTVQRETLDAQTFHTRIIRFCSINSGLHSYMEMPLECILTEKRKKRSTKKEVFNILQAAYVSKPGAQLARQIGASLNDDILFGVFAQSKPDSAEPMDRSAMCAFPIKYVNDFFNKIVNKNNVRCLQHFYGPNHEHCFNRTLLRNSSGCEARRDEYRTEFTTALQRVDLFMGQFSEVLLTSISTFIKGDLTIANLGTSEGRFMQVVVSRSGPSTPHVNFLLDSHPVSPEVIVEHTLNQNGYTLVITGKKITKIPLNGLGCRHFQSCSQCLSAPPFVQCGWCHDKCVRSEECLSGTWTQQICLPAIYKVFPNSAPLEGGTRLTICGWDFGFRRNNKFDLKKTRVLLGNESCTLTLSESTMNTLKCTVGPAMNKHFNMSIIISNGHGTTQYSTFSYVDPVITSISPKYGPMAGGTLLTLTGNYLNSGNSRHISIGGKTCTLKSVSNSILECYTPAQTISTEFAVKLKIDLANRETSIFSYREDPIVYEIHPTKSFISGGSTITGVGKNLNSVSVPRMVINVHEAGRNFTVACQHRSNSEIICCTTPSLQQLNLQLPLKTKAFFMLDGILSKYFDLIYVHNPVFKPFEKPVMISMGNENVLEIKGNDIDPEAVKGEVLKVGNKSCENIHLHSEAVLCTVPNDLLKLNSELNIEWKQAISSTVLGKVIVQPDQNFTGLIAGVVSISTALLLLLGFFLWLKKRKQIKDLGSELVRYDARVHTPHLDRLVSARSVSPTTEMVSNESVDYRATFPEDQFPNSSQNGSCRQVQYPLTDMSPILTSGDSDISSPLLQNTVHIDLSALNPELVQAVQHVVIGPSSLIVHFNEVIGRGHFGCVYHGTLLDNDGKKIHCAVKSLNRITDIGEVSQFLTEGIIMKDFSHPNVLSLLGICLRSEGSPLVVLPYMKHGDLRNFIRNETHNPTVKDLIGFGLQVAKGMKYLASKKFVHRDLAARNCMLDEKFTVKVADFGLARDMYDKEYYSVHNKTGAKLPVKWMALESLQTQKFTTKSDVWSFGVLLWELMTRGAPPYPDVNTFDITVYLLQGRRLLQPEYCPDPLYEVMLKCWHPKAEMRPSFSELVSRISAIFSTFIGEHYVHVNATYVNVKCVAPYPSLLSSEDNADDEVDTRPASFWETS

Chain of Serine/threonine-protein kinase B-raf (P15056 2-766 V600E limits assumed): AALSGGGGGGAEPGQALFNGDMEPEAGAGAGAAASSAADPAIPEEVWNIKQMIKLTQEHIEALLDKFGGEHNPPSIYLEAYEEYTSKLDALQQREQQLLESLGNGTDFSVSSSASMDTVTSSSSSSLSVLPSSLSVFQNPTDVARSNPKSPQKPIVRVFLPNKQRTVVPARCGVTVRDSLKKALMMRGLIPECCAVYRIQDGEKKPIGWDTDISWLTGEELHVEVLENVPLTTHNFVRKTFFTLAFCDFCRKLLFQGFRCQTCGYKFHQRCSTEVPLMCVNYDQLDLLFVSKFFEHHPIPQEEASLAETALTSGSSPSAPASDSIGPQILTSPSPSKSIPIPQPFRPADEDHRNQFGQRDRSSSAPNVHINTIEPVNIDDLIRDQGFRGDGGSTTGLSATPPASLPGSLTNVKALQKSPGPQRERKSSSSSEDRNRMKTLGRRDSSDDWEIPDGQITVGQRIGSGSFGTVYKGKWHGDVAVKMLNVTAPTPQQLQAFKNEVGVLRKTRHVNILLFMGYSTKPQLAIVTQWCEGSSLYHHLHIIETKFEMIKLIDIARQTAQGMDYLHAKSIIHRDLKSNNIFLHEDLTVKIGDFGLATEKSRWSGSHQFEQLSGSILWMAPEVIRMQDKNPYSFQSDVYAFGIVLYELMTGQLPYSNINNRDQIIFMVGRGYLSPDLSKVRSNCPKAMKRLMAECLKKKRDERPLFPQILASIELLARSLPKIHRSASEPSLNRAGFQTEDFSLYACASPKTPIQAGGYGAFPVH
Chain of Mitogen-activated protein kinase kinase kinase 8 (P41279 whole entry, the tested form may be a part): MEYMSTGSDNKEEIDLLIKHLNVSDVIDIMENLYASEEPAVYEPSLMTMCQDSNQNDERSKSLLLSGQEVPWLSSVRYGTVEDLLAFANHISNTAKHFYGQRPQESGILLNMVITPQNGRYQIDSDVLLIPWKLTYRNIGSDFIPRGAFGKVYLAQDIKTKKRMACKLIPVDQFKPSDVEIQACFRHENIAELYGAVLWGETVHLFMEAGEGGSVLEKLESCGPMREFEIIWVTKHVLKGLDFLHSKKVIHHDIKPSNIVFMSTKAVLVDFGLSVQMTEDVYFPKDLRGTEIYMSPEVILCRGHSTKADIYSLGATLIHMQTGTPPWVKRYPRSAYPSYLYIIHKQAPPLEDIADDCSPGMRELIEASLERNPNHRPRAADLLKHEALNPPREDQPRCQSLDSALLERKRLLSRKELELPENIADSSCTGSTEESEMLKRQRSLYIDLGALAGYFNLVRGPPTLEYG
Chain of Receptor tyrosine-protein kinase erbB-2 (P04626 whole entry, the tested form may be a part): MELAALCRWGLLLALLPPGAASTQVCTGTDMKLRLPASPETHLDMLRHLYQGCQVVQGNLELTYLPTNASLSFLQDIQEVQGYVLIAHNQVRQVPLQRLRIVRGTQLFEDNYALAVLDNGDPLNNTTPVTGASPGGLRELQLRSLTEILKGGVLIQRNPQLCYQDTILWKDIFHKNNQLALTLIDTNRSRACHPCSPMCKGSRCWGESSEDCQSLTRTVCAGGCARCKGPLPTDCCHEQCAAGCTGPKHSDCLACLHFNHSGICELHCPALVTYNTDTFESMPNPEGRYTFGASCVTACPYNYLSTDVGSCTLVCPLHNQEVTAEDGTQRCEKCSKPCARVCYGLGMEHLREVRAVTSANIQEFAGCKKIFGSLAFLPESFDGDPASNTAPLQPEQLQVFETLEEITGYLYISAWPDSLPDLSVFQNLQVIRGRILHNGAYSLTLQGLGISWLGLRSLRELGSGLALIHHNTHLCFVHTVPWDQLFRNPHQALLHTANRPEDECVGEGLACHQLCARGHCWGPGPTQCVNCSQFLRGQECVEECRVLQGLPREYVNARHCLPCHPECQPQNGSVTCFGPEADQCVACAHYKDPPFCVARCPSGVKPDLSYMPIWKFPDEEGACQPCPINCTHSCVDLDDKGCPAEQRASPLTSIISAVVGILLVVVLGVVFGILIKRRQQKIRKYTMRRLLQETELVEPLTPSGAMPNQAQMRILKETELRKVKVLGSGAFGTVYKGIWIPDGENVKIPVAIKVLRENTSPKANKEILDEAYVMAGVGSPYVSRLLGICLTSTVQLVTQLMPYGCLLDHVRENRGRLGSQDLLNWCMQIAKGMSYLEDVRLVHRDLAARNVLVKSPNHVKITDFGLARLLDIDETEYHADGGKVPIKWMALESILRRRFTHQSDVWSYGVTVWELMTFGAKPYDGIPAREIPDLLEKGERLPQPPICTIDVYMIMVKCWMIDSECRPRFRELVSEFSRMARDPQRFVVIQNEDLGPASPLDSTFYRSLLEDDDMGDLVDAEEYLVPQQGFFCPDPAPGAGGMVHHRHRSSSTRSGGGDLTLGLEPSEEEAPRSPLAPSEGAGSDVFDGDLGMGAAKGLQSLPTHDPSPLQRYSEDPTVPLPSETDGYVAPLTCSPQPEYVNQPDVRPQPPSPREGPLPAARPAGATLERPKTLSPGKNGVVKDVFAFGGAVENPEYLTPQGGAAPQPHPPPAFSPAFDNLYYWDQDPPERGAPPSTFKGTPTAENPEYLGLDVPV

`COc1cc(C2=C(c3c[nH]c4ccccc34)CNC2=O)cc(OC)c1OC`: the Activity in the assay listed under Homo sapiens [1] was determined as 0.27; in the assay filed under Homo sapiens [3], 42.1%; in the assay filed under Homo sapiens [4] it was 25%. Moreover, the IC50 in assay [2] stood at 32 µM.

With `COc1cc(C2=C(c3cn(CC(O)CO)c4ccccc34)CNC2=O)cc(OC)c1OC` (stereo not given), the IC50 in assay [5] came to 40 µM.

For the compound `COc1cc(C2=C(c3c[nH]c4ccccc34)C(=O)NC2)cc(OC)c1OC`, the Activity in the assay filed under Homo sapiens [1] is 2.56.

For the compound `COc1cc(C2=C(c3cn(C)c4ccccc34)C(=O)NC2)cc(OC)c1OC`, the IC50 in assay [6] came out at 50 µM; in [7] it was 42 µM.

With `COc1cc(C2=C(c3cn(COC(C)(C)C)c4ccccc34)CNC2=O)cc(OC)c1OC`, the IC50 at Ephrin type-B receptor 4 was 20 µM; in [5], 38 µM; in [8] it was 25 µM; in assay [6], 38 µM; in [7], 23 µM; in [2], 9.6 µM. Further, the IC50 in assay [9] was determined as 29 µM.

One may read the IC50 as the concentration needed to halve the response being measured.

For the origin of these results see ChEMBL document CHEMBL1157465, “Design, synthesis, and biological evaluation of novel 3-aryl-4-(1H-indole-3yl)-1,5-dihydro-2H-pyrrole-2-ones as vascular endothelial growth factor receptor (VEGF-R) inhibitors” (J Med Chem, 2008).
